Test results published in ChEMBL document CHEMBL4689842, “EUbOPEN Chemogenomics Library wave 1” (2021).
Values joined by “and” are separate entries in the source; they are usually repeats but may differ in a detail not shown here. Equal entries are not always repeated.

Test system: Fibroblast
Experiment: Multiplex assay against human fibroblast
Format: toxicity, cell-based
How it was run: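 With compound added, live cells were imaged on a CQ1 microscope at 37°C and 5% CO2; staining with Hoechst33342, BioTracker Green Microtubule Cytoskeleton Dye, MitoTracker Red and Annexin V Alexa Fluor 680 had been done at seeding. The CellPathfinder machine-learning gating scheme split cells into Hoechst high-intensity objects or normal cells, normal cells into healthy, pyknosed or fragmented nuclei, and pyknosed cells into mitotic or apoptotic. The tubulin, mitochondrial-mass and membrane-permeability phenotypes are per cents of healthy-nucleus cells.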

[1] = 12 h, 1 µM, compound concentration 1 uM, replicate 1
[2] = 12 h, 1 µM, compound concentration 1 uM, replicate 2
[3] = 12 h, 10 µM, compound concentration 10 uM, replicate 1
[4] = 12 h, 10 µM, compound concentration 10 uM, replicate 2
[5] = 24 h, 1 µM, compound concentration 1 uM, replicate 1
[6] = 24 h, 1 µM, compound concentration 1 uM, replicate 2
[7] = 24 h, 10 µM, compound concentration 10 uM, replicate 1
[8] = 24 h, 10 µM, compound concentration 10 uM, replicate 2
[9] = 48 h, 10 µM, compound concentration 10 uM, replicate 1
[10] = 48 h, 10 µM, compound concentration 10 uM, replicate 2

COCC(=O)NC/C=C/c1ccc2ncnc(Nc3ccc(Oc4ccc(C)nc4)c(C)c3)c2c1 [CP-724714]
Population Apoptotic (%) [1]: 52% and 82%
Population Fragmented Nuclei (%) [1]: 30% and 25%
Population Healthy Nuclei (%) [1]: 51% and 59%
Population Hoechst High Intensity Objects (%) [1]: 14% and 12%
Population Membrane Permeable-Phenotype (%) [1]: 29% and 10%
Population Mitotic Cells (%) [1]: 47% and 17%
Population Normal (%) [1]: 85% and 87%
Population Pyknosed Nuclei (%) [1]: 18%
Total Cell Count [1]: 245 and 254
Population Fragmented Nuclei (%) [2]: 50% and 54%
Population Healthy Nuclei (%) [2]: 33% and 20%
Population Hoechst High Intensity Objects (%) [2]: 27% and 42%
Population Membrane Permeable-Phenotype (%) [2]: 22% and 11%
Population Normal (%) [2]: 72% and 57%
Population Pyknosed Nuclei (%) [2]: 15% and 25%
Population Tubulin-Different-Phenotype (%) [2]: 22% and 44%
Total Cell Count [2]: 73 and 76
Population Apoptotic (%) [3]: 51%
Population Fragmented Nuclei (%) [3]: 33%
Population Healthy Nuclei (%) [3]: 37%
Population Hoechst High Intensity Objects (%) [3]: 14%
Population Membrane Permeable-Phenotype (%) [3]: 14%
Population Mitochondria Different-Phenotype (%) [3]: 50%
Population Mitotic Cells (%) [3]: 48%
Population Normal (%) [3]: 85%
Population Pyknosed Nuclei (%) [3]: 29%
Population Tubulin-Different-Phenotype (%) [3]: 87%
Total Cell Count [3]: 148
Population Apoptotic (%) [4]: 80%
Population Fragmented Nuclei (%) [4]: 18%
Population Healthy Nuclei (%) [4]: 63%
Population Hoechst High Intensity Objects (%) [4]: 11%
Population Membrane Permeable-Phenotype (%) [4]: 37%
Population Mitochondria Different-Phenotype (%) [4]: 94%
Population Mitotic Cells (%) [4]: 20%
Population Normal (%) [4]: 88%
Population Pyknosed Nuclei (%) [4]: 18%
Population Tubulin-Different-Phenotype (%) [4]: 100%
Total Cell Count [4]: 62
Population Apoptotic (%) [5]: 58% and 59%
Population Fragmented Nuclei (%) [5]: 30% and 19%
Population Healthy Nuclei (%) [5]: 51% and 62%
Population Hoechst High Intensity Objects (%) [5]: 14% and 11%
Population Mitotic Cells (%) [5]: 41% and 40%
Population Normal (%) [5]: 85% and 88%
Population Pyknosed Nuclei (%) [5]: 17% and 18%
Total Cell Count [5]: 243 and 259
Population Apoptotic (%) [6]: 37% and 77%
Population Fragmented Nuclei (%) [6]: 55% and 57%
Population Healthy Nuclei (%) [6]: 31% and 21%
Population Hoechst High Intensity Objects (%) [6]: 24% and 51%
Population Membrane Permeable-Phenotype (%) [6]: 16% and 11%
Population Mitochondria Different-Phenotype (%) [6]: 22% and 33%
Population Mitotic Cells (%) [6]: 62% and 22%
Population Normal (%) [6]: 75% and 48%
Population Pyknosed Nuclei (%) [6]: 13% and 21%
Total Cell Count [6]: 77 and 86
Population Apoptotic (%) [7]: 57%
Population Fragmented Nuclei (%) [7]: 34%
Population Healthy Nuclei (%) [7]: 34%
Population Hoechst High Intensity Objects (%) [7]: 14%
Population Membrane Permeable-Phenotype (%) [7]: 16%
Population Mitochondria Different-Phenotype (%) [7]: 69%
Population Mitotic Cells (%) [7]: 42%
Population Normal (%) [7]: 85%
Population Pyknosed Nuclei (%) [7]: 30%
Population Tubulin-Different-Phenotype (%) [7]: 95%
Total Cell Count [7]: 144
Population Apoptotic (%) [8]: 60%
Population Fragmented Nuclei (%) [8]: 16%
Population Healthy Nuclei (%) [8]: 54%
Population Hoechst High Intensity Objects (%) [8]: 11%
Population Membrane Permeable-Phenotype (%) [8]: 51%
Population Mitochondria Different-Phenotype (%) [8]: 96%
Population Mitotic Cells (%) [8]: 40%
Population Normal (%) [8]: 88%
Population Pyknosed Nuclei (%) [8]: 28%
Population Tubulin-Different-Phenotype (%) [8]: 100%
Total Cell Count [8]: 60
Population Apoptotic (%) [9]: 77%
Population Fragmented Nuclei (%) [9]: 35%
Population Healthy Nuclei (%) [9]: 44%
Population Hoechst High Intensity Objects (%) [9]: 14%
Population Membrane Permeable-Phenotype (%) [9]: 10%
Population Mitochondria Different-Phenotype (%) [9]: 41%
Population Mitotic Cells (%) [9]: 22%
Population Normal (%) [9]: 85%
Population Pyknosed Nuclei (%) [9]: 20%
Population Tubulin-Different-Phenotype (%) [9]: 86%
Total Cell Count [9]: 154
Population Apoptotic (%) [10]: 40%
Population Fragmented Nuclei (%) [10]: 34%
Population Healthy Nuclei (%) [10]: 61%
Population Hoechst High Intensity Objects (%) [10]: 8%
Population Membrane Permeable-Phenotype (%) [10]: 14%
Population Mitochondria Different-Phenotype (%) [10]: 34%
Population Mitotic Cells (%) [10]: 60%
Population Normal (%) [10]: 91%
Population Pyknosed Nuclei (%) [10]: 3%
Population Tubulin-Different-Phenotype (%) [10]: 94%
Total Cell Count [10]: 163
